Test results taken from ChEMBL document CHEMBL5244263, “Studies on fragment-based design of allosteric inhibitors of human factor XIa” (Bioorg Med Chem, 2020).
Calls of active or inactive are those of the source. No cut-off for these calls is given here.

What was measured:
[1] = target: T1, Coagulation factor XI (Homo sapiens, UniProt P03951); experiment: Binding affinity to active site dansylated human DEGR-FXIa assessed as maximal change in fluorescence intensity by fluorescence based analysis
In short: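 Dansyl fluorescence titration: aliquots of sulfated QAO added to 250 nM hFXIa–DEGR in 50 mM Tris-HCl pH 7.4, 150 mM NaCl, 0.1% PEG8000 at 37 °C. Emission read at 547 nm with excitation at 345 nm. ΔFMAX, Hill coefficient and KD come from nonlinear regression fits, using the Hill equation or a standard hyperbolic equation. Error is ±1 SE.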

[2] = target: T1, Coagulation factor XI; experiment: Inhibition of human FXIa using S-2366 as chromogenic substrate preincubated with enzyme for 10 mins followed by substrate addition by spectrophotometric analysis
[3] = target: T1, Coagulation factor XI; experiment: Binding affinity to active site dansylated human DEGR-FXIa assessed as change in fluorescence intensity by fluorescence based analysis
[4] = target: T1, Coagulation factor XI; experiment: Binding affinity to active site dansylated human DEGR-FXIa assessed as hyperbolic interaction by measuring change in fluorescence intensity by fluorescence based analysis
In short: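 Titration of sulfated QAOs into 250 nM active-site dansylated hFXIa–DEGR in 50 mM Tris-HCl pH 7.4, 150 mM NaCl, 0.1% PEG8000, 37 °C. Emission monitored at 547 nm (excitation 345 nm). ΔFMAX, Hill coefficient n and KD obtained by nonlinear regression, using either the Hill equation or a standard hyperbolic equation. Error ±1 SE.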

[5] = target: Coagulation factor X (Homo sapiens) (UniProt P00742); experiment: Inhibition of human FXa using methoxycarbonyl-D-cyclohexylglycyl-Gly-Arg-p-nitroanilide as substrate at 500 uM by chromogenic substrate hydrolysis assay
[6] = organism: Homo sapiens; experiment: Inhibition of human FXIa heparin-binding site of A3 domain harboring K252A,K253A,K255A mutant and heparin-binding site of catalytic domain harboring K529A,R530A,R532A,K535A,K539A mutant using S-2366 as chromogenic substrate preincubated with enzyme for 10 mins followed by substrate addition by spectrophotometric analysis relative to control
In short: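 Recombinant hFXIa alanine mutants tested in 50 mM Tris-HCl pH 7.4, 150 mM NaCl, 0.1% PEG8000, 0.02% Tween80. Inhibitor and enzyme incubated 10 min at 37 °C, then S-2366 (345 μM final) added and residual activity read. IC50 and maximal inhibition efficacy (ΔY) obtained by nonlinear dose-response regression.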

[7] = target: Chymotrypsinogen A (Bos taurus) (UniProt P00766); experiment: Inhibition of bovine alpha-chymotrypsin at 500 uM by chromogenic substrate hydrolysis assay
[8] = organism: Bos taurus; experiment: Inhibition of bovine trypsin using S-2222 as chromogenic substrate at 500 uM by chromogenic substrate hydrolysis assay
[9] = target: Plasma kallikrein (Homo sapiens) (UniProt P03952); experiment: Inhibition of Kallikrein in human plasma at 500 uM by chromogenic substrate hydrolysis assay; type: cell-free
[10] = target: T2, Coagulation factor VII (Homo sapiens) (UniProt P08709); experiment: Inhibition of FVIIa (unknown origin) at 500 uM by chromogenic substrate hydrolysis assay
T2 sequence (whole entry): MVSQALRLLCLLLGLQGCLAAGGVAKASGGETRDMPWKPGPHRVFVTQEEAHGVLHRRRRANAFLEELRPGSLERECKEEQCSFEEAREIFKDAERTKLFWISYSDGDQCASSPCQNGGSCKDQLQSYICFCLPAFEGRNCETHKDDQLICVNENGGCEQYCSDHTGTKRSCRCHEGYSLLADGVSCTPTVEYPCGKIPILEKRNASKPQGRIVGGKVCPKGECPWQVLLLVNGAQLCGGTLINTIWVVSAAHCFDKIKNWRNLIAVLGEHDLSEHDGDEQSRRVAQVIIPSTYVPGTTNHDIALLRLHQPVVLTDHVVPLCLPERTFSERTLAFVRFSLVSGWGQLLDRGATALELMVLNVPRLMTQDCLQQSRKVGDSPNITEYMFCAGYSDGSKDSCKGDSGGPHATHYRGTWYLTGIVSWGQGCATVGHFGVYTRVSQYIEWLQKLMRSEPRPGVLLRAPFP

[11] = target: Prothrombin (Homo sapiens) (UniProt P00734); experiment: Inhibition of human thrombin at 500 uM by chromogenic substrate hydrolysis assay
[12] = target: Coagulation factor IX (Homo sapiens) (UniProt P00740); experiment: Inhibition of human FIXa at 500 uM by chromogenic substrate hydrolysis assay
Coagulation factor IX (Homo sapiens), sequence (P00740 47-191 limits assumed): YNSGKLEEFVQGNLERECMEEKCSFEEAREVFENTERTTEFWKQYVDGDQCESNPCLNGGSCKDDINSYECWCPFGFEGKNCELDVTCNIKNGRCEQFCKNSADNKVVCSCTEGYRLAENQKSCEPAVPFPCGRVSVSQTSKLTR
Coagulation factor IX (Homo sapiens), sequence (P00740 227-461 limits assumed): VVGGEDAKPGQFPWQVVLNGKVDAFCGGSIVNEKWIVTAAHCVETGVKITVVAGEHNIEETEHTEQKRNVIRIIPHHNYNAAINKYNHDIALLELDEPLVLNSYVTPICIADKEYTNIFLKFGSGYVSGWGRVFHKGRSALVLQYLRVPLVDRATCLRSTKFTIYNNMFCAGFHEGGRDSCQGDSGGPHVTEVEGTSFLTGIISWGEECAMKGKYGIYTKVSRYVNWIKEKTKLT

T1 sequence (P03951 19-387 limits assumed): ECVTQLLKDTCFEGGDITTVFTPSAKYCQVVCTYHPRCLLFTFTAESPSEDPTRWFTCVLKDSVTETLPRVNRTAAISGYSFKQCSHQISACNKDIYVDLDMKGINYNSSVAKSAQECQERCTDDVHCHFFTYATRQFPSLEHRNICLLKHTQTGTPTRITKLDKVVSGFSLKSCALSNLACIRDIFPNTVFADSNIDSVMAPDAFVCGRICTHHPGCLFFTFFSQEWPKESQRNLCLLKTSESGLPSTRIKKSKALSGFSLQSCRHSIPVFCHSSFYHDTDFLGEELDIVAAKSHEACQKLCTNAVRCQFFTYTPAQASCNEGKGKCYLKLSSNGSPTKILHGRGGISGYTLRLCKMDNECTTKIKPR
T1 sequence (P03951 388-625 limits assumed): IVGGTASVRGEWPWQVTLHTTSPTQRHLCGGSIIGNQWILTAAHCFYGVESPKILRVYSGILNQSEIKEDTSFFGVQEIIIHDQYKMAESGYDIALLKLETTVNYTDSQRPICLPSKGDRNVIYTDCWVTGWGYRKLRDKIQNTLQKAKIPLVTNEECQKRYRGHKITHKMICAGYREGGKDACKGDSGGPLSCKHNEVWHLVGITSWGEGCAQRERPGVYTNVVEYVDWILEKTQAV
Plasma kallikrein (Homo sapiens), sequence (P03952 20-390 limits assumed): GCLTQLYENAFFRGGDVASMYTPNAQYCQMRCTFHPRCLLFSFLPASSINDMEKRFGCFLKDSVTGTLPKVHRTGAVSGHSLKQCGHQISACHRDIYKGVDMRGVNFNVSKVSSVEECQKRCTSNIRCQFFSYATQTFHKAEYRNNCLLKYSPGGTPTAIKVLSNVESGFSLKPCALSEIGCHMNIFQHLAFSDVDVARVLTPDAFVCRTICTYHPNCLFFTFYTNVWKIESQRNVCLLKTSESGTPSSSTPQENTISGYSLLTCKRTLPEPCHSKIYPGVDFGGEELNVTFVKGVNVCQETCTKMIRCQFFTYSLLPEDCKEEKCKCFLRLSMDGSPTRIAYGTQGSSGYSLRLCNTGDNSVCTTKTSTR
Plasma kallikrein (Homo sapiens), sequence (P03952 391-638 limits assumed): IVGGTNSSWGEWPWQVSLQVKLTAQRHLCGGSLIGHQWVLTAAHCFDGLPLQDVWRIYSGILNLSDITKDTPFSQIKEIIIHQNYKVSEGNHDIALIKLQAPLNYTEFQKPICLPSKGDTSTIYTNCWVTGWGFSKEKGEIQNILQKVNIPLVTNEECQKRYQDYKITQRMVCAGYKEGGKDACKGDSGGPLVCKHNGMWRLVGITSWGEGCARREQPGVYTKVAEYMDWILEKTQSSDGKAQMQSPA
Coagulation factor X (Homo sapiens), sequence (P00742 41-179 limits assumed): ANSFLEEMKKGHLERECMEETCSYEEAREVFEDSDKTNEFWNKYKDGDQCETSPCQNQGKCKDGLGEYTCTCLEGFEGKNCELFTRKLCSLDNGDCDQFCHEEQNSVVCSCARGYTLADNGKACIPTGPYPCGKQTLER
Coagulation factor X (Homo sapiens), sequence (P00742 235-488 limits assumed): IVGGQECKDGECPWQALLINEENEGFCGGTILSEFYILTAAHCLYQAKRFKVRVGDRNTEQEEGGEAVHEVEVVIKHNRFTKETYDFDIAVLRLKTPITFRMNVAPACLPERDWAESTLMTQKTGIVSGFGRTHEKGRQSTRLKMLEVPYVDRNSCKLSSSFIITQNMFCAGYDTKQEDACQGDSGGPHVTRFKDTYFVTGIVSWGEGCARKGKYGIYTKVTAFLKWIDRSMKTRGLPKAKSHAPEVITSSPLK

Row | Activity [1] | IC50 [2] | Kd [3] | Activity [4] | SMILES | inhibition [5] | inhibition [6] | inhibition [7] | inhibition [8] | inhibition [9] | inhibition [10] | inhibition [11] | inhibition [12]
1 | -34% | 375 µM | 365 µM | Active | O=c1[nH]c(-c2ccc(OS(=O)(=O)O)cc2)nc2ccccc12 |  |  |  |  |  |  |  | 
2 |  |  |  |  | O=c1c2ccccc2nc(-c2ccc(OS(=O)(=O)O)cc2)n1CCCCCCCCCn1c(-c2ccc(OS(=O)(=O)O)cc2)nc2ccccc2c1=O | inactive | 105% | inactive | inactive | inactive | inactive | inactive | inactive
